# In ChEMBL document CHEMBL1141110, “Structure-activity relationships of new A,D-ring modified steroids as aromatase inhibitors: design, synthesis, and biological activity evaluation” (J Med Chem, 2005):
# T1: Aromatase (Homo sapiens, UniProt P11511)
# T1 sequence (P11511 whole entry): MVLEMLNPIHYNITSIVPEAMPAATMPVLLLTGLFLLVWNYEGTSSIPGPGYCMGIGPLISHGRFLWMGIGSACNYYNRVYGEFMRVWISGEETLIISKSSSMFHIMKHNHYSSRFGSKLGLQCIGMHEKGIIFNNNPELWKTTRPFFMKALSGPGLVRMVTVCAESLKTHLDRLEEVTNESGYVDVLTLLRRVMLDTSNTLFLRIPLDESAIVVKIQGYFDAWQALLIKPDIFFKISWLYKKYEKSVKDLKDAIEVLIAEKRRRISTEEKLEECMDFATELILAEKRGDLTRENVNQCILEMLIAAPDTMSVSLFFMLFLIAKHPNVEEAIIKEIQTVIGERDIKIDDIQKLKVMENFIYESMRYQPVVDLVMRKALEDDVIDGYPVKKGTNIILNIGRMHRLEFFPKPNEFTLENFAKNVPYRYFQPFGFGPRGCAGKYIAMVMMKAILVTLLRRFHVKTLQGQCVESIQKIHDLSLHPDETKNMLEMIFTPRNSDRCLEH
# Legend:
# [1] = target: T1, Aromatase; assay: Inhibition constant against aromatase protein from human placental microsomes using [1-beta-3H]-androstenedione; Competitive inhibition
# Method in brief: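 Microsomes from human placenta. Kinetic runs used 10-30 nM [1β-3H]androstenedione with 150 µM NADPH, a range of inhibitor and substrate concentrations, and 5 min at 37 °C in 67 mM K phosphate pH 7.4. Released 3H2O was separated with chloroform and dextran-coated charcoal, then scintillation counted. Inhibition type was taken from Lineweaver-Burk plots and Ki from Dixon plots. Triplicates.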
# [2] = target: T1, Aromatase; assay: Percent inhibition at 2 uM against aromatase protein from human placental microsomes using [1-beta-3H]-androstenedione
# Method in brief: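 Screening used 20 µg microsomal protein from human placenta, 40 nM [1β-3H]androstenedione (1 µCi) and inhibitor at 2 µM in 67 mM K phosphate pH 7.4. Reaction was started with 150 µM NADPH and run 15 min at 37 °C. 3H2O release was measured by scintillation counting after chloroform and charcoal-dextran cleanup. Inhibition is given relative to the no-inhibitor control. Triplicates.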
# [3] = target: T1, Aromatase; assay: Inhibitory concentration against aromatase protein from human placental microsomes using [1-beta-3H]-androstenedione; Competitive inhibition
# Method in brief: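 Human placental microsomes in 67 mM K phosphate pH 7.4 with 200 nM [1β-3H]androstenedione (1 µCi) and graded inhibitor concentrations; inhibitors were dissolved in ethanol. Reaction was started with 150 µM NADPH and run 15 min at 37 °C. 3H2O was extracted with chloroform and dextran-coated charcoal, then scintillation counted. Triplicates.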
# [4] = target: T1, Aromatase; assay: Ratio of Michaelis-Menten constant and inhibition constant for aromatase enzyme; Competitive inhibition
# Method in brief: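 Ratio of substrate Km to Ki. Km for androstenedione and Ki come from the same placental-microsome kinetic runs: 10-30 nM [1β-3H]androstenedione, 150 µM NADPH, 5 min at 37 °C, with 3H2O release as the read-out. Ki was taken from Dixon plots.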
# [5] = substrate: C[C@]12CCC(=O)C=C1CC[C@@H]1[C@@H]2CC[C@]2(C)C(=O)CC[C@@H]12; assay: Michaelis-Menten constant against Aromatase; set-up: species or system Homo sapiens
# Method in brief: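 Human placental microsomes (cotyledon homogenate, differential centrifugation, stored -80 °C), 67 mM potassium phosphate pH 7.4. Kinetic runs used 10-30 nM [1β-3H]androstenedione, NADPH 150 µM to start, 5 min at 37 °C. Aromatization read as released 3H2O after chloroform and dextran-charcoal extraction, by scintillation counting. Lineweaver-Burk analysis; points are means of three determinations.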
Molecule,Ki [1] [µM],inhibition at 2 µM [2] [%],IC50 [3] [µM],Km/Ki [4],Km [5] [µM]
C[C@]12CC[C@H]3O[C@H]3[C@@H]1CC[C@@H]1[C@@H]2CC[C@]2(C)C(=O)CC[C@@H]12,0.038,96.4,0.145,1.51,
C[C@]12CCC3C(CC[C@H]4C(=O)[C@H](O)CC[C@]34C)C1CCC(=O)O2 (stereo partly specified),,16.6,,,
C[C@]12CCC(=O)C(O)=C1CC[C@@H]1[C@@H]2CC[C@]2(C)C(=O)CC[C@@H]12 [FORMESTANE],,99.1,0.042,,
C[C@]12CCC3C(CC[C@H]4C=CCC[C@]34C)C1CCC2=O (stereo partly specified),0.05,95.9,0.225,1.15,
C[C@]12CC[C@@H](O)[C@H](O)[C@@H]1CC[C@@H]1[C@@H]2CC[C@]2(C)C(=O)CC[C@@H]12,,34.6,,,
C[C@]12CC[C@@H](O)C(=O)[C@@H]1CC[C@@H]1[C@@H]2CC[C@]2(C)C(=O)CC[C@@H]12,0.147,83.3,0.67,0.39,
C[C@]12CCC3C(CC[C@@H]4[C@H]5O[C@H]5CC[C@]34C)C1CCC2=O (stereo partly specified),,14.6,,,
C[C@]12CC[C@H](O)[C@@H](O)[C@H]1CC[C@@H]1[C@@H]2CC[C@]2(C)C(=O)CC[C@@H]12,,10.1,,,
C[C@]12CCC3C(CC[C@@]4(C=O)OC(=O)CC[C@]34C)C1CCC2=O (stereo partly specified),,11,,,
C[C@]12CCC(=O)C(O)=C1CCC1C2CC[C@]2(C)OC(=O)CCC12 (stereo partly specified),0.66,72.5,1.85,0.087,
C[C@]12CCC3C(CC[C@H]4[C@@H](O)[C@H](O)CC[C@]34C)C1CCC(=O)O2 (stereo partly specified),,8.1,,,
C[C@]12CCC3C(CC[C@H]4C(O)(C#N)[C@H](O)CC[C@]34C)C1CCC(=O)O2 (stereo partly specified),,17.6,,,
Aromatase (Homo sapiens) (protein) MVLEMLNPIHYNITSIVPEAMPAATMPVLLLTGLFLLVWNYEGTSSIPGPGYCMGIGPLISHGRFLWMGIGSACNYYNRVYGEFMRVWISGEETLIISKSSSMFHIMKHNHYSSRFGSKLGLQCIGMHEKGIIFNNNPELWKTTRPFFMKALSGPGLVRMVTVCAESLKTHLDRLEEVTNESGYVDVLTLLRRVMLDTSNTLFLRIPLDESAIVVKIQGYFDAWQALLIKPDIFFKISWLYKKYEKSVKDLKDAIEVLIAEKRRRISTEEKLEECMDFATELILAEKRGDLTRENVNQCILEMLIAAPDTMSVSLFFMLFLIAKHPNVEEAIIKEIQTVIGERDIKIDDIQKLKVMENFIYESMRYQPVVDLVMRKALEDDVIDGYPVKKGTNIILNIGRMHRLEFFPKPNEFTLENFAKNVPYRYFQPFGFGPRGCAGKYIAMVMMKAILVTLLRRFHVKTLQGQCVESIQKIHDLSLHPDETKNMLEMIFTPRNSDRCLEH,,,,,0.0575
